Reference: ChEMBL document CHEMBL1833926, “Bicyclic heteroaryl inhibitors of stearoyl-CoA desaturase: from systemic to liver-targeting inhibitors” (Bioorg Med Chem Lett, 2011)
The source made the active and inactive calls. The calls are words filed in the database; no cut-off is given here.

Assays:
[1] = biological target: Acyl-CoA (8-3)-desaturase (Homo sapiens) (UniProt O60427); assay: Inhibition of delta-5 desaturase
Acyl-CoA desaturase 1 [2] = biological target: T1, Acyl-CoA desaturase 1 (Rattus norvegicus, UniProt P07308); assay: Inhibition of rat SCD1 in rat liver microsome
T1 sequence (P07308 whole entry): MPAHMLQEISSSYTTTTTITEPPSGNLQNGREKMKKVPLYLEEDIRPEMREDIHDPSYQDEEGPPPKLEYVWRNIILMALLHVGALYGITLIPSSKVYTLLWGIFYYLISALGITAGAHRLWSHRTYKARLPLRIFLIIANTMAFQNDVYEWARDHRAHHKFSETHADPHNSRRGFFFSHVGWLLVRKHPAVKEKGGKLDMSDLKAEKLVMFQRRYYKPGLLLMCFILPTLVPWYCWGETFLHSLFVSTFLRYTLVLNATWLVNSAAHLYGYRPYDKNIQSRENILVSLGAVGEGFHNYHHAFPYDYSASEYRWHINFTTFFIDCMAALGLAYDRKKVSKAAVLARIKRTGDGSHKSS

[3] = biological target: T2, Acyl-CoA 6-desaturase (Homo sapiens) (UniProt O95864); assay: Inhibition of delta-6 desaturase
T2 sequence (whole entry): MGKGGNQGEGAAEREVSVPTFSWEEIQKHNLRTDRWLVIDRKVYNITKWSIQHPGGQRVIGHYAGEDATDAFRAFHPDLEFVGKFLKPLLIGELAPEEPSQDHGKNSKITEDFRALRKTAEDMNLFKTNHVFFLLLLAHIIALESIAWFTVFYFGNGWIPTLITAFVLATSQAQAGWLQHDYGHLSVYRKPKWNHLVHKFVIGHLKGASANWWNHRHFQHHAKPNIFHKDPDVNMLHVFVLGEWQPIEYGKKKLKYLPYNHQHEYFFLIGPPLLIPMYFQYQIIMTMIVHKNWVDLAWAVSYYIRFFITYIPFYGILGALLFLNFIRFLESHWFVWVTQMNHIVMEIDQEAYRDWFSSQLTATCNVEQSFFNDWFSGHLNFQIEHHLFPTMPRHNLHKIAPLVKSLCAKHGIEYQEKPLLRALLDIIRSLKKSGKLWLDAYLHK

Stearoyl-CoA desaturase = biological target: T3, Stearoyl-CoA desaturase (Homo sapiens, UniProt O00767); assay: Inhibition of SCD1 in human HepG2 cells; type: cell-based
T3 sequence (O00767 whole entry): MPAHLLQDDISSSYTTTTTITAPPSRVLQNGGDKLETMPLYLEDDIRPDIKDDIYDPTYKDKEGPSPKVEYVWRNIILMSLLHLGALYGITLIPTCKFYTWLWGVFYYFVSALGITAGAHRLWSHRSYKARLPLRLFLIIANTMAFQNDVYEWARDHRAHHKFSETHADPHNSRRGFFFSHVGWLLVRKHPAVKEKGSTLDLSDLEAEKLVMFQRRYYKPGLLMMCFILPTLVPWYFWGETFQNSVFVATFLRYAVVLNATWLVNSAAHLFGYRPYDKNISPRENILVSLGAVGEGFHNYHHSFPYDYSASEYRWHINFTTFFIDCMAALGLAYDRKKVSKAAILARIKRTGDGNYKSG

[4] = Ratio of drug uptake in liver to skin in C57BL/6 mouse liver at 10 mg/kg, po after 6 hrs; type: ADME, organism-based, C57BL6; set-up: dose 10 mg/kg, route oral; settings: in vivo
In short: (§1)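 Single oral dose of 10 mg/kg in 0.5% methocel given to C57BL6 mice on normal chow. Drug levels measured 6 h post-dose in liver, white adipose, skin and Harderian glands. Liver/tissue fold selectivity taken from these levels.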

HepG2 [5] = assay: Ratio of IC50 for SCD1 in human HepG2 cells to IC50 for SCD1 in rat Hep cells; type: cell-based
In short: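 Fold shift computed as hHepG2 whole-cell IC50 over rat hepatocyte IC50.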

[6] = Ratio of drug uptake in liver to harderian glands in C57BL/6 mouse at 10 mg/kg, po after 6 hrs; type: ADME, organism-based, C57BL6; set-up: dose 10 mg/kg, route oral; settings: in vivo; in short: as §1
Acyl-CoA desaturase 1 [7] = biological target: T1, Acyl-CoA desaturase 1; assay: Inhibition of SCD1 in rat Hep cells; type: cell-based
In short: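 Whole-cell SCD1 inhibition measured in rat hepatocytes, which express OATP transporters, in the presence of 10% fetal bovine serum; IC50 determined.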

[8] = Ratio of drug uptake in liver to adipose tissue in C57BL/6 mouse at 10 mg/kg, po after 6 hrs; type: ADME, organism-based, C57BL6; set-up: dose 10 mg/kg, route oral; settings: in vivo; in short: as §1
HepG2 [9] = assay: Ratio of IC50 for SCD1 in human HepG2 cells to IC50 for rat SCD1; type: cell-based
In short: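 Fold shift computed as hHepG2 whole-cell IC50 over the SCD1-induced rat liver microsomal enzyme IC50.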

[10] = Drug uptake in C57BL/6 mouse liver at 10 mg/kg, po after 6 hrs; type: ADME, organism-based, C57BL6; set-up: dose 10 mg/kg, route oral; settings: read-out: Drug uptake; in short: as §1
[11] = AUC (0 to 24 hrs) in C57BL/6 mouse at 10 mg/kg, po; type: ADME, organism-based, C57BL6; set-up: time < 24 hr, dose 10 mg/kg, route oral; settings: whole blood
In short: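 Oral gavage, 10 mg/kg in 0.5% methocel, to C57BL6 mice; whole blood exposure measured over 0–24 h as AUC.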

[12] = Drug uptake in C57BL/6 mouse adipose tissue at 10 mg/kg, po after 6 hrs; type: ADME, organism-based, C57BL6; set-up: dose 10 mg/kg, route oral; settings: in vivo; in short: as §1
Mus musculus [13] = assay: Inhibition of SCD1 activity in high carbohydrate diet fed C57BL/6 mouse assessed as reduction in conversion of [1-14C]stearic acid to [1-14C]oleic acid at 30 mg/kg, po after 3 hrs; type: functional; settings: C57BL6, 3 h
In short: (§2)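 Mouse liver PD assay in C57BL6 mice on a high carbohydrate diet, n = 5/group. Compound given orally in 0.5% methocel. At 1 h, [1-14C]-stearic acid in 60% aqueous PEG 200 given iv. Livers harvested 2 h after tracer. Lipids hydrolyzed; SCD1 activity index = 14C-oleic/14C-stearic acid ratio.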

[14] = Drug uptake in C57BL/6 mouse liver at 30 mg/kg, po after 3 hrs; type: ADME, organism-based, C57BL6; set-up: dose 30 mg/kg, route oral; settings: read-out: Drug uptake
In short: (§3)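 Drug levels in liver and plasma measured in the mouse liver PD study. C57BL6 mice on a high carbohydrate diet received an oral dose in 0.5% methocel. Samples were taken 3 h post-dose, with livers harvested 2 h after iv [1-14C]-stearic acid tracer.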

[15] = Plasma concentration in C57BL/6 mouse at 30 mg/kg, po after 3 hrs; type: ADME, organism-based, C57BL6; set-up: dose 30 mg/kg, route oral; in short: as §3
[16] = Apparent permeability across pig LLC-PK1 cells; type: ADME, cell-based, Sus scrofa
[17] = Plasma concentration in C57BL/6 mouse at 60 mg/kg, po after 3 hrs; type: ADME, organism-based, C57BL6; set-up: dose 60 mg/kg, route oral; in short: as §3
[18] = Drug uptake in C57BL/6 mouse liver at 60 mg/kg, po after 3 hrs; type: ADME, organism-based, C57BL6; set-up: dose 60 mg/kg, route oral; settings: read-out: Drug uptake; in short: as §3
Mus musculus [19] = assay: Inhibition of SCD1 activity in high carbohydrate diet fed C57BL/6 mouse assessed as reduction in conversion of [1-14C]stearic acid to [1-14C]oleic acid at 60 mg/kg, po after 3 hrs; type: functional, organism-based; set-up: dose 60 mg/kg; settings: C57BL6; in short: as §2

Acyl-CoA (8-3)-desaturase (Homo sapiens), sequence (O60427 whole entry, looked up): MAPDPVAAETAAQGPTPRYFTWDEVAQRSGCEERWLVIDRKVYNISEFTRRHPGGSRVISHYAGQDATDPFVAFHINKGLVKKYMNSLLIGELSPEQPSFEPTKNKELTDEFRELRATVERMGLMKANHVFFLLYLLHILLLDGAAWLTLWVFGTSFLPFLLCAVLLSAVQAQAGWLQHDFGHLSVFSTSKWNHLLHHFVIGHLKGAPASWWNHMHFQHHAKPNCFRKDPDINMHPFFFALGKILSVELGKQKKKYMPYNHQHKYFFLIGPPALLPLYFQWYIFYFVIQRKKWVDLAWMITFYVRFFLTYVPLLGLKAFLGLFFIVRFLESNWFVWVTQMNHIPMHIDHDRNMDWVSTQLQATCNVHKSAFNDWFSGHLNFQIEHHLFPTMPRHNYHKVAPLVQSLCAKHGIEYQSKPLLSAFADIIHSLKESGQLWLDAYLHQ

Compound	inhibition [1]	IC50 (Acyl-CoA desaturase 1 [2]) [nM]	inhibition [3]	IC50 (Stearoyl-CoA desaturase) [nM]	further results
Cc1ncc2sc(N3CCC(Oc4ccccc4C(F)(F)F)CC3)nc2n1	inactive	54	inactive	182	
Nc1ncnc2nc(N3CCC(Oc4ccccc4C(F)(F)F)CC3)sc12	inactive	56	inactive		
FC(F)(F)c1ccccc1OC1CCN(c2ncc3nc[nH]c3n2)CC1	inactive		inactive		
O=c1[nH]c(N2CCC(Oc3ccccc3C(F)(F)F)CC2)nc2[nH]cnc12	inactive	97	inactive	378	
Fc1ccc(Br)c(OC2CCN(c3ncc4nc[nH]c4n3)CC2)c1	inactive		inactive		
FC(F)(F)c1ccccc1OC1CCN(c2ncnc3[nH]cnc23)CC1	inactive		inactive		
Nc1ncnc2[nH]c(N3CCC(Oc4ccccc4C(F)(F)F)CC3)nc12	inactive		inactive		
O=C(O)COc1nc2cnc(N3CCC(Oc4cc(F)ccc4Br)CC3)nc2s1		7		53	Ratio [4]: 403; Ratio IC50 (HepG2 [5]): < 1; Ratio [6]: 3; IC50 (Acyl-CoA desaturase 1 [7]): 348 nM; Ratio [8]: 173; Ratio IC50 (HepG2 [9]): 7
O=c1[nH]cnc2nc(N3CCC(Oc4ccccc4C(F)(F)F)CC3)sc12	inactive	7	inactive	29	
O=c1[nH]ccc2nc(N3CCC(Oc4ccccc4C(F)(F)F)CC3)sc12	inactive	85	inactive	268	
Fc1ccc(Br)c(OC2CCN(c3nc4ccccc4s3)CC2)c1	inactive	477	inactive	10600	
Fc1ccc(Br)c(OC2CCN(c3ncnc4nc[nH]c34)CC2)c1		1		< 39	
Cc1nc2nc(N3CCC(Oc4ccccc4C(F)(F)F)CC3)sc2c(=O)[nH]1	inactive	8	inactive	59	Ratio [4]: 7; concentration at 6 h [10]: 21.8 µM; AUC(0-t) at 24 h [11]: 30 µM·h; Drug uptake [12]: Not Active; Ratio [6]: 1.1
FC(F)(F)c1ccccc1OC1CCN(c2ncnc3nc[nH]c23)CC1		10		48	
O=c1[nH]c(CO)nc2nc(N3CCC(Oc4ccccc4C(F)(F)F)CC3)sc12	inactive	2	inactive	16	
FC(F)(F)c1ccccc1OC1CCN(c2ncc3[nH]cnc3n2)CC1		10		257	
Oc1nc2cnc(N3CCC(Oc4ccccc4C(F)(F)F)CC3)nc2[nH]1	inactive		inactive		
Fc1ccc(Br)c(OC2CCN(c3ncnc4[nH]cnc34)CC2)c1	inactive		inactive		
Fc1ccc(Br)c(OC2CCN(c3ncc4[nH]cnc4n3)CC2)c1		3		47	
NC(=O)c1cnc(N2CCN(C(=O)c3ccccc3C(F)(F)F)CC2)s1					AUC(0-t) at 24 h [11]: 11 µM·h
O=C(O)CNc1nc2cnc(N3CCC(Oc4cc(F)ccc4Br)CC3)nc2s1		4		168	Ratio [4]: 145; inhibition in vivo at 30 mg/kg (Mus musculus [13]): 72%; Ratio IC50 (HepG2 [5]): 1; concentration at 3 h [14]: 4.1 µM; Ratio [6]: 21; concentration at 3 h [15]: 0.2 µM; IC50 (Acyl-CoA desaturase 1 [7]): 158 nM; Ratio [8]: 41; Ratio IC50 (HepG2 [9]): 42
O=C(O)CCc1nc2nc(N3CCC(Oc4cc(F)ccc4Br)CC3)sc2c(=O)[nH]1		266		24300	Ratio [4]: 22; Ratio IC50 (HepG2 [5]): 145; Papp [16]: 2 ×10⁻⁶ cm/s; concentration at 3 h [17]: 0.2 µM; concentration at 3 h [18]: 3.3 µM; inhibition (Mus musculus [19]): inactive; IC50 (Acyl-CoA desaturase 1 [7]): 168 nM; Ratio [8]: 31; Ratio IC50 (HepG2 [9]): 91
Nc1nc2cnc(N3CCC(Oc4cc(F)ccc4Br)CC3)nc2s1	inactive	1	inactive	17	
FC(F)(F)c1ccccc1OC1CCN(c2nc3ncccc3s2)CC1	inactive	83	inactive	755	
O=c1[nH]c2cnc(N3CCC(Oc4ccccc4C(F)(F)F)CC3)nc2[nH]1		38		319	Ratio [4]: 4.4; concentration at 6 h [10]: 24.7 µM; Ratio [6]: 0.8; Ratio [8]: 3.6
